Results taken from ChEMBL document CHEMBL5252546, “Salutaxel, a Conjugate of Docetaxel and a Muramyl Dipeptide (MDP) Analogue, Acts as Multifunctional Prodrug That Inhibits Tumor Growth and Metastasis” (J Med Chem, 2018).
Values belong to the compound of their own block, whether it stands above or below them. Calls of active or inactive are those of the source. The rule behind the calls is not given here.

Assays:
4T1 [1] = experiment: Antitumor activity against mouse 4T1 cells xenografted with BALB/c mouse assessed as decrease in lung metastasis at 5.7 mg/kg,iv administrated once per week for 4 weeks; assay type: functional, organism-based
Outline: (§1)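 4T1 cells injected into mammary fat pads of BALB/c mice. Dosing iv once per week for 4 weeks, saline vehicle; single-agent arms were given alone or with the peptide component (5b or 6). Endpoints were body weight, tumour volume, tumour weight, lung metastatic nodule count and lung metastasis score. Mean ± SEM, n = 10; ANOVA and Student's t test.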

[2] = Cmax in mouse plasma implanted with mouse 4T1 cells at 5.7 mg/kg,iv measured upto 72 hrs; assay type: ADME, organism-based; design: dose 5.7 mg/kg, time < 72 hrs, route iv
4T1 [3] = experiment: Antitumor activity against mouse 4T1 cells implanted in BALB/c mouse assessed as decrease in tumor MMP9 expression level at 5.7 mg/kg,iv administrated once per week for 4 weeks by western blot assay; assay type: functional, organism-based
Outline: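 4T1 cells injected into mammary fat pads of BALB/c mice. Saline vehicle or test article given iv once weekly for 4 weeks. Spleen, lung and tumor lysates immunoblotted for MMP2/MMP9 with β-actin as loading control. Bands averaged over five mice per group, representative of two independent experiments.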

4T1 [4] = experiment: Antitumor activity against mouse 4T1 cells xenografted with BALB/c mouse assessed as reduction lung metastatic nodules at 5.7 mg/kg,iv in presence of compound 6 administrated once per week for 4 weeks; assay type: functional, organism-based; outline: as §1
[5] = Acute toxicity in Sprague-Dawley rat assessed as lethal dose at iv administration; assay type: organism-based; conditions: in vivo
Outline: (§2)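 Acute toxicity after a single intravenous administration. […] In dogs, an approximate lethal dose range was determined.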

[6] = Toxicity in female Sprague-Dawley rat assessed as maximal non-toxic dose at iv administration; assay type: organism-based; conditions: in vivo, read-out: MNTD
[7] = Stability in rat hepatocyte assessed as compound remaining at 3 uM incubated upto 120 mins; assay type: ADME, cell-based; conditions: hepatocytes, 2 h
[8] = Tmax in female rat at 8 mg/kg,iv measured upto 24 hrs; assay type: ADME, organism-based; conditions: in vivo
[9] = Toxicity in male Sprague-Dawley rat assessed as testicular atrophy at 2 to 8 mg/kg,iv measured upto 24 hrs; assay type: organism-based; conditions: in vivo, dose 2-8 mg/kg
4T1 [10] = experiment: Antitumor activity against mouse 4T1 cells implanted in BALB/c mouse assessed as decrease in spleen MDSC cells at 10 mg/kg,iv measured after 28 days (reference value: 38%); assay type: functional; design: scale not given: the % may be the effect or the level left; conditions: time 28 day
[11] = Half life in rat at 2 mg/kg,iv measured upto 24 hrs; assay type: ADME, organism-based; conditions: in vivo
MDA-MB-231 = experiment: Antitumor activity against human MDA-MB-231 cells xenografted with BALB/c mouse assessed as inhibition of tumor growth at 10 mg/kg,iv administrated once per week for 3 weeks; assay type: functional, organism-based
Outline: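 BALB/c nu/nu mice given subcutaneous human tumour cells in the right flank; dosing began at about 100–120 mm3 mean volume; iv once weekly for 3 weeks, with equimolar parent drug as positive control; tumour volume and weight measured; n = 8, mean ± SEM, ANOVA and Student's t test.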

[12] = Drug metabolism in rat bile assessed as metabolite MDA-205 formation at 4 mg/kg,iv measured after 24 hrs; assay type: ADME, organism-based; conditions: in vivo
[13] = MRT (0 to infinity) in female Beagle dog at 2 mg/kg,iv measured upto 24 hrs; assay type: ADME, organism-based, Canis lupus familiaris; conditions: in vivo
[14] = Tmax in female rat at 4 mg/kg,iv measured upto 24 hrs; assay type: ADME, organism-based; conditions: in vivo
[15] = Drug metabolism in mouse hepatocytes assessed as docetaxel metabolite formation at 20 uM incubated for 180 mins; assay type: ADME, cell-based, Hepatocyte; conditions: 3 h
[16] = Cmax in male Beagle dog at 2 mg/kg,iv measured upto 24 hrs; assay type: ADME, organism-based, Canis lupus familiaris; design: dose 2 mg/kg, time < 24 hrs, route iv; conditions: in vivo
Outline: (§3)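 Beagle dogs were given a single iv infusion at 1, 2 or 4 mg/kg. Plasma parent drug and released docetaxel were followed over time. Cmax, Tmax, AUC, MRT, t1/2, CL and Vss were reported by sex and for all dogs combined.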

[17] = Cmax in mouse plasma implanted with mouse 4T1 cells at 10 mg/kg,iv measured upto 72 hrs; assay type: ADME, organism-based; design: dose 10 mg/kg, time < 72 hrs, route iv
Outline: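 BALB/c mice carried 4T1 cells implanted in the mammary fat pad and received a single iv dose of 10 mg/kg. Parent drug and released docetaxel were assayed in plasma and tumor tissue up to 72 h. Parameters came from noncompartmental analysis, n = 6, mean ± SD.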

[18] = Tmax in mouse plasma implanted with mouse 4T1 cells at 10 mg/kg,iv measured upto 72 hrs; assay type: ADME, organism-based
[19] = Tmax in mouse tumor implanted with mouse 4T1 cells at 10 mg/kg,iv measured upto 72 hrs; assay type: ADME, organism-based, Neoplasm
[20] = Stability in monkey hepatocyte assessed as compound remaining at 3 uM incubated upto 120 mins; assay type: ADME, cell-based, Macaca mulatta; conditions: rhesus monkey, hepatocytes, 2 h
[21] = Clearance in Beagle dog at 4 mg/kg,iv measured upto 24 hrs; assay type: ADME, organism-based, Canis lupus familiaris; conditions: in vivo; outline: as §3
[22] = Clearance in Beagle dog at 1 mg/kg,iv measured upto 24 hrs; assay type: ADME, organism-based, Canis lupus familiaris; conditions: in vivo; outline: as §3
4T1 [23] = experiment: Synergistic antitumor activity against mouse 4T1 cells xenografted with BALB/c mouse assessed as decrease in tumor volume at 10 mg/kg,iv administrated in combination with doxorubicin once per week for 4 weeks; assay type: functional, organism-based
[24] = AUC (0-t) in male Beagle dog at 4 mg/kg,iv measured upto 24 hrs; assay type: ADME, organism-based, Canis lupus familiaris; design: dose 4 mg/kg, time < 24 hrs, route iv; conditions: in vivo
Outline: (§4)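 Single iv dose: rats 2, 4 or 8 mg/kg by intravenous injection; Beagle dogs 1, 2 or 4 mg/kg by intravenous infusion. Plasma concentration–time data were analysed by sex and pooled. Reported parameters: Cmax, Tmax, AUC0−t, AUC0−∞, MRT0−∞, t1/2, CL, Vss, given as mean ± SD.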

[25] = AUC (0-infinity) in female rat at 8 mg/kg,iv measured upto 24 hrs; assay type: ADME, organism-based; design: dose 8 mg/kg, time < 24 hrs, route iv; conditions: in vivo; outline: as §4
[26] = Acute toxicity in Sprague-Dawley rat assessed as maximum tolerated dose at iv administration; assay type: organism-based; conditions: in vivo; outline: as §2
[27] = Cmax in male Beagle dog at 4 mg/kg,iv measured upto 24 hrs; assay type: ADME, organism-based, Canis lupus familiaris; design: time < 24 hrs, dose 4 mg/kg, route iv; conditions: in vivo; outline: as §3
[28] = Cmax in male Beagle dog at 1 mg/kg,iv measured upto 24 hrs; assay type: ADME, organism-based, Canis lupus familiaris; design: dose 1 mg/kg, time < 24 hrs, route iv; conditions: in vivo; outline: as §3
[29] = MRT (0 to infinity) in male Beagle dog at 1 mg/kg,iv measured upto 24 hrs; assay type: ADME, organism-based, Canis lupus familiaris; conditions: in vivo
COLO 205 = experiment: Antiproliferative activity against human COLO 205 cells assessed inhibition of cell growth incubated for 72 hrs by SRB assay; assay type: functional, cell-based; conditions: COLO 205, 72 h
[30] = Cmax in rat at 4 mg/kg,iv measured upto 24 hrs; assay type: ADME, organism-based; design: dose 4 mg/kg, time < 24 hrs, route iv; conditions: in vivo
Outline: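 Rats were given a single iv injection at 2, 4 or 8 mg/kg. Plasma parent drug and released docetaxel were followed over time. Cmax, Tmax, AUC, MRT, t1/2, CL and Vss were reported for males, females and all animals combined.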

[31] = Plasma protein binding in dog plasma incubated for 4 hrs; assay type: ADME, cell-free, Canis lupus familiaris; conditions: read-out: PPB (converted)
[32] = Cmax in female Beagle dog at 2 mg/kg,iv measured upto 24 hrs; assay type: ADME, organism-based, Canis lupus familiaris; design: dose 2 mg/kg, time < 24 hrs, route iv; conditions: in vivo; outline: as §3
[33] = Toxicity in Beagle dog assessed as erythema at 3 to 18 mg/kg,iv measured upto 24 hrs; assay type: organism-based, Canis lupus familiaris; conditions: in vivo, dose 3-18 mg/kg
[34] = Toxicity in HaM/ICR mouse assessed as effect on motor autonomic activity at 5 to 20 mg/kg,iv; assay type: organism-based; conditions: in vivo, dose 5-20 mg/kg

Cmax [2]: 8.09 µM
Compound: CC(=O)O[C@@]12CO[C@@H]1C[C@H](O)[C@@]1(C)C(=O)[C@H](O)C3=C(C)[C@@H](OC(=O)[C@H](O)[C@@H](NC(=O)OC(C)(C)C)c4ccccc4)C[C@@](O)([C@@H](OC(=O)c4ccccc4)[C@H]21)C3(C)C [DOCETAXEL ANHYDROUS]
Activity (4T1 [1]): Active
Activity (4T1 [3]): inactive
Activity (4T1 [4]): inactive

Compound: CC(=O)O[C@@]12CO[C@@H]1C[C@H](O)[C@@]1(C)C(=O)[C@H](O)C3=C(C)[C@@H](OC(=O)[C@H](OC(=O)CCC(=O)NCCCC[C@H](NC(=O)CC[C@@H](NC(=O)[C@H](C)NC(=O)/C=C/c4ccc(F)cc4Cl)C(N)=O)C(=O)O)[C@@H](NC(=O)OC(C)(C)C)c4ccccc4)C[C@@](O)([C@@H](OC(=O)c4ccccc4)[C@H]21)C3(C)C
LD50 [5]: 13.2 mg/kg
NOAEL [6]: 2 mg/kg
Stability [7]: Stable
Tmax [8]: 4.98 min
Activity [9]: Toxic
Activity (4T1 [10]): 20.2%
half-life [11]: 7.8 min
inhibition (MDA-MB-231): Active
Drug metabolism [12]: Metabolite_Detected
MRT inf [13]: 15.2 min
Tmax [14]: 4.98 min
Drug metabolism [15]: Metabolite_Detected
Cmax [16]: 10800 ng/mL
Cmax [17]: 14.7 µM
Tmax [18]: 1.8 min
Tmax [19]: 15 min
Stability [20]: Stable
clearance [21]: 4.28 mL/min/kg
clearance [22]: 11.5 mL/min/kg
Activity (4T1 [23]): Active
AUC(0-t) at 24 h [24]: 15200 ng·h/mL
AUC(0-inf) [25]: 39400 ng·h/mL
MTD [26]: 9.4 mg/kg
Cmax [27]: 29600 ng/mL
Cmax [28]: 3740 ng/mL
MRT inf [29]: 12.1 min
IC50 (COLO 205): 16.3 nM
Cmax [30]: 34200 ng/mL
fraction unbound at 4 h [31]: 0.003
Cmax [32]: 14700 ng/mL
Activity [33]: Toxic
Activity [34]: Non-Toxic
